Assay results published in ChEMBL document CHEMBL3232844, “Synthesis and structure activity relationships of schweinfurthin indoles” (2014).

Legend:
Format in all cases: functional
[1] = test system: K562; assay: Cytotoxicity against human K562 cells; details: for CC50: read-out: pLC50 (the source's name) (converted); for TGI: read-out: pTGI (converted)
Outline: (§1)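 Tested in a 60-cell-line human tumor panel screen; the read-out is growth inhibition, reported as GI50 for each cell line.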

[2] = test system: RPMI-8226; assay: Cytotoxicity against human RPMI8226 cells; details: for CC50: read-out: pLC50 (the source's name) (converted); for TGI: read-out: pTGI (converted); outline: as §1
[3] = Cytotoxicity against human EKVX cells; details: for CC50: read-out: pLC50 (the source's name) (converted); for TGI: read-out: pTGI (converted); outline: as §1
[4] = test system: HOP-92; assay: Cytotoxicity against human HOP92 cells; details: for CC50: read-out: pLC50 (the source's name) (converted); for TGI: read-out: pTGI (converted); outline: as §1
[5] = test system: NCI-H226; assay: Cytotoxicity against human NCI-H226 cells; details: for CC50: read-out: pLC50 (the source's name) (converted); for TGI: read-out: pTGI (converted); outline: as §1
[6] = test system: NCI-H23; assay: Cytotoxicity against human NCI-H23 cells; details: for CC50: read-out: pLC50 (the source's name) (converted); for TGI: read-out: pTGI (converted); outline: as §1
[7] = test system: SW-620; assay: Cytotoxicity against human SW620 cells; details: for CC50: read-out: pLC50 (the source's name) (converted); for TGI: read-out: pTGI (converted)
Outline: (§2)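 Cell line run as part of the 60-cell-line screening panel; growth inhibition was reported as a GI50 for each line.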

[8] = test system: Malme-3M; assay: Cytotoxicity against human MALME-3M cells; details: for CC50: read-out: pLC50 (the source's name) (converted); for TGI: read-out: pTGI (converted); outline: as §1
[9] = test system: M14; assay: Cytotoxicity against human M14 cells; details: for CC50: read-out: pLC50 (the source's name) (converted); for TGI: read-out: pTGI (converted); outline: as §1
[10] = test system: NCI-H522; assay: Cytotoxicity against human NCI-H522 cells; details: for CC50: read-out: pLC50 (the source's name) (converted); for TGI: read-out: pTGI (converted); outline: as §1
[11] = test system: SK-MEL-28; assay: Cytotoxicity against human SK-MEL-28 cells; details: for CC50: read-out: pLC50 (the source's name) (converted); for TGI: read-out: pTGI (converted); outline: as §1
[12] = Cytotoxicity against human OVCAR3 cells; details: for GI50: OVCAR-3; for CC50: OVCAR-3, read-out: pLC50 (the source's name) (converted); for TGI: OVCAR-3, read-out: pTGI (converted); outline: as §1
[13] = Cytotoxicity against human OVCAR8 cells; details: for GI50: OVCAR-8; for CC50: OVCAR-8, read-out: pLC50 (the source's name) (converted); for TGI: OVCAR-8, read-out: pTGI (converted); outline: as §1
[14] = test system: RXF 393; assay: Cytotoxicity against human RXF393 cells; details: for TGI: read-out: pTGI (converted); outline: as §1
[15] = Cytotoxicity against human UO31 cells; details: for GI50 / LC50: UO-31; for TGI: UO-31, read-out: pTGI (converted); outline: as §2
[16] = Cytotoxicity against human Hs578T cells; details: Hs-578T; for TGI: read-out: pTGI (converted); outline: as §1
[17] = test system: MDA-MB-468; assay: Cytotoxicity against human MDA-MB-468 cells; details: for TGI: read-out: pTGI (converted); outline: as §1

COc1cc(/C=C/c2cc(O)c3cc(CC=C(C)C)[nH]c3c2)cc2c1O[C@]1(C)CC[C@@H](O)C(C)(C)[C@H]1C2
GI50 [1]: 2.04 µM | CC50 [1]: > 100 µM | TGI [1]: > 100 µM | GI50 [2]: 0.282 µM | CC50 [2]: > 100 µM | TGI [2]: 32.4 µM | GI50 [3]: 4.79 µM | CC50 [3]: > 100 µM | TGI [3]: > 100 µM | GI50 [4]: 1.38 µM | CC50 [4]: > 100 µM | TGI [4]: 42.7 µM | GI50 [5]: 57.5 µM | CC50 [5]: > 100 µM | TGI [5]: > 100 µM | GI50 [6]: 6.31 µM | CC50 [6]: > 100 µM | TGI [6]: > 100 µM | GI50 [7]: 2.04 µM | CC50 [7]: 39.8 µM | TGI [7]: 8.32 µM | GI50 [8]: 4.9 µM | CC50 [8]: > 100 µM | TGI [8]: > 100 µM | GI50 [9]: 1.66 µM | CC50 [9]: 63.1 µM | TGI [9]: 9.33 µM | GI50 [10]: 4.9 µM | CC50 [10]: > 100 µM | TGI [10]: 43.7 µM | GI50 [11]: 4.68 µM | CC50 [11]: 91.2 µM | TGI [11]: 50.1 µM | GI50 [12]: 43.7 µM | CC50 [12]: > 100 µM | TGI [12]: > 100 µM | GI50 [13]: > 100 µM | CC50 [13]: > 100 µM | TGI [13]: > 100 µM | GI50 [14]: 0.0832 µM | LC50 [14]: 11.2 µM | TGI [14]: 0.447 µM | GI50 [15]: 0.479 µM | LC50 [15]: > 100 µM | TGI [15]: 5.89 µM | GI50 [16]: 0.309 µM | LC50 [16]: > 100 µM | TGI [16]: > 100 µM | GI50 [17]: 3.02 µM | LC50 [17]: > 100 µM | TGI [17]: 26.9 µM

COc1cc(/C=C/c2cc(O)c3ccn(C)c3c2)cc2c1O[C@]1(C)CC[C@@H](O)C(C)(C)[C@H]1C2
GI50 [1]: 0.794 µM | CC50 [1]: > 100 µM | TGI [1]: > 100 µM | GI50 [2]: 0.0708 µM | CC50 [2]: > 100 µM | TGI [2]: 1.62 µM | GI50 [3]: 4.27 µM | CC50 [3]: > 100 µM | TGI [3]: 85.1 µM | GI50 [4]: 0.525 µM | CC50 [4]: > 100 µM | TGI [4]: 5.62 µM | GI50 [5]: 11.5 µM | CC50 [5]: 64.6 µM | TGI [5]: 26.9 µM | GI50 [6]: 2.45 µM | CC50 [6]: > 100 µM | TGI [6]: 30.2 µM | GI50 [7]: 1.02 µM | CC50 [7]: > 100 µM | TGI [7]: 3.24 µM | GI50 [8]: 0.309 µM | CC50 [8]: > 100 µM | TGI [8]: 49 µM | GI50 [9]: 0.525 µM | CC50 [9]: > 100 µM | TGI [9]: 4.37 µM | GI50 [10]: 1.45 µM | CC50 [10]: > 100 µM | TGI [10]: 4.37 µM | GI50 [11]: 0.832 µM | CC50 [11]: > 100 µM | TGI [11]: 16.2 µM | GI50 [12]: 4.79 µM | CC50 [12]: > 100 µM | TGI [12]: 42.7 µM | GI50 [13]: 11.2 µM | CC50 [13]: > 100 µM | TGI [13]: 77.6 µM | GI50 [14]: 0.0302 µM | LC50 [14]: 8.71 µM | TGI [14]: 0.12 µM | GI50 [15]: 0.437 µM | LC50 [15]: > 100 µM | TGI [15]: 7.24 µM | GI50 [16]: 0.141 µM | LC50 [16]: > 100 µM | TGI [16]: 20.4 µM | GI50 [17]: 1.02 µM | LC50 [17]: > 100 µM | TGI [17]: 14.1 µM
